Experimental data from the EternaBench riboswitch data.

Test system: MS2 coat protein
Assay: apparent Kd, MS2 coat protein; higher = weaker binding; RNA-MaP array; FMN 200 µM where present
Summary of the method: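 Each design was made on Illumina sequencing-chip clusters by stalled E. coli RNA polymerase and titrated with SNAP-549-labelled MS2 coat protein from 0.7 or 1.5 nM, doubling to 3 µM, in the absence and then the presence of constant ligand. The buffer was 100 mM Tris-HCl pH 7.5, 80 mM KCl, 4 mM MgCl2, BSA, DTT, yeast tRNA and Tween-20. The apparent Kd is the median of filtered per-cluster fits of binding curves, with green signal normalised to red-channel RNA signal and control-cluster median Fmax.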

[1] = designed as: ON switch for flavin mononucleotide, no ligand
[2] = ligand present: flavin mononucleotide, designed as: ON switch for flavin mononucleotide
[3] = designed as: OFF switch for flavin mononucleotide, no ligand
[4] = ligand present: flavin mononucleotide, designed as: OFF switch for flavin mononucleotide

Row | Sequence | apparent Kd [1] [nM] | apparent Kd [2] [nM] | apparent Kd [3] [nM] | apparent Kd [4] [nM]
1 | UGGUACAUGGGAGGAUAUGGGUUGAUAACAUGAGGAUCACCCAUGUUAAAUAAGCCGAGAGGCUACUAGAAGGCUCAUGUACCU | 327 | 10.4 | – | –
2 | UUGCCUCAGAACAUGAGGAUCACCCAUGUGCUGCGGGCAUCGUAGGAUAUGAUGGUAUGAUACCAUCAGAAGGAUGAUGGUACC | 6.18 | 5.77 | – | –
3 | UUGGACGUCGUAGGAUAUGUAGGAUAUUCCUACAUGAGGAUCACCCAUGUUGACGUGGAAGAAGGACAGAAGGACGAUGUCCAU | 55.3 | 4.63 | – | –
4 | GGGCUCGGAGGAUAUACAAUGGGCUCGGGAAAUCGGGUCUUACAUGAGGAUCACCCAUGUAGAAGGUCGGGUCU | – | – | 22.2 | 47.1
5 | ACGACAAAAGUCGAACGAUGUAGCAGAAGGACAUGAGGAUCACCCAUGUAAAAUGUAACAGCCAUGUAGGAUAUGCAAAAUCGA | – | – | 37.7 | 159
6 | GUGCAGGUAGGAUAUCCACCGGCAAACAUGAGGAUCACCCAUGUGACGCUCCCUUGUCUUGGAGAAGGGCCGGCAU | – | – | 33.1 | 27.5
7 | CCGAAUGUCACAGGAUAUGGUCCGGGCACGCGACCAGAAGGGUGAUCUCACAUGAGGAUCACCCAUGUGCAGGCGUAAGGCUGC | 28.4 | 193 | – | –
8 | CUAUGAGCGAUAGGAUAUACUGAGAUUGAGUGGGUAGAAGGAUCGAUCGUGUAGAAGACAUGAGGAUCACCCAUGUUACGGGCC | 115 | 147 | – | –
9 | UCCGACCUAGGAUAUACCUGGGCCGCCUCGUGUUAUCACCUACAUGAGGAUCACCCAUGUAGAAGGAGGACGGU | – | – | 46.7 | 64.1
10 | GUGGUGCAUAUACGUGGAUGUACAUGAGGAUCACCCAUGUAAGAGGAUAUGCGGAUACUAGCUCAGCAGAAGGCUUACAAAUAA | – | – | 16.1 | 73.8
11 | AGACCGCUACGCCGGUUUCACGCACAGGAUAUGCGGUUACAUGAGGAUCACCCAUGUGGCCAUGUGUAGAAGGGUGGUUCGUGC | 37 | 30.1 | – | –
12 | AUGCAACAUGAGGAUCACCCAUGUGAGGAUAUCGUAUAAUACUGUUGAAAGAGUUAGACGAGAAGGCACACCGU | – | – | 28.2 | 54
13 | AGCUACGUUUCGUAGCAGUGUCAUCGAGAAGGCCCUUACAUGACAACAUGAGGAUCACCCAUGUGGGAGGAUAUCGAUGAUACA | 11.4 | 8.98 | – | –
14 | AUCAGUCCGUAGAAGGGUGACAUGAGGAUCACCCAUGUGCCGUGUGCAUUUAUGCCUCCACGGCCACAGGAUAUACGGAGUCGA | 89 | 22.6 | – | –
15 | GUAUGGGUAGAAGGACAUGAGGAUCACCCAUGUUGUGUGUCUAAGGAUAUUAGAGAAGAUUGACGUAAGAAGGUAGAUGUGUGG | – | – | 94.2 | 80.8
16 | CGAUGACACAGUCAUCCAAUACGAACAUGAGGAUCACCCAUGUAGGAUAUGGUACUCACAGAGUAGCAGAAGGACAUGUGCCUU | – | – | 72.8 | 158
17 | GGAUAGGACAGAGGAUAUACGUGCUAGAGAUACUAGCAAAAUUUCCGCACAUGAGGAUCACCCAUGUAGAAGGCUGUCCUAUCG | – | – | 5.82 | 9.26
18 | AGUGUCAUCGAGAAGGCCUUGACAUGAGGAUCACCCAUGUUGUAACAUGGGAGGAUAUCGAUGAUACAGCUACGUUUCGUAGCA | 625 | 47.3 | – | –
19 | GGUUGUCAUAGUCAUCCUUUCCGUACAUGAGGAUCACCCAUGUAGGAUAUGCUACUCACAGUGUAGCAGAAGGGCGUGUGUCUU | – | – | 16.6 | 17.6
20 | GUUAGACAUGAGGAUCACCCAUGUGAGGAUAUGAUGCGAUCGUGCUGACAUGAUCGCAUCAGAAGGCACAUAUG | – | – | 133 | 190
21 | GCCCGAACCACAGGAUAUCCCAAUGUUUUACAGGGAGAAGGGUGAGAGUAUGACAUGAGGAUCACCCAUGUUGUUCGGGUGGAA | 709 | 227 | – | –
22 | AGACCGUUCGAGAAGGUGCGAGAGAAAUGUGAGUGAGGAUAUUGAAACAUGAGGAUCACCCAUGUCAUGAGGAUCGCCGAUGUG | 39.6 | 31.6 | – | –
23 | UCCACUACUGAGAAGGGAUACAUAUAAUUCUAGUCAGGAUAUCGAUACAGUGCAGCAUGAGGACAUGAGGAUCACCCAUGUAUU | 18.9 | 16 | – | –
24 | ACAGACCAACAGAAGGGUGAGGUGUUGUUCUUCACAGGAUAUGUUGGCAACAUGAGGAUCACCCAUGUUGGUUUUGAAGUACGU | 16.3 | 4.68 | – | –

Row | Sequence | apparent Kd [1] [nM] | apparent Kd [2] [nM] | apparent Kd [3] [nM] | apparent Kd [4] [nM]
25 | AAAAAGUCAGGAUAUGGAAAAAAAAAAAAAAAAAAAAAAAACCAGAAGGGACAUGAGGAUCACCCAUGUAAAAA | – | – | 71.5 | 43.8
26 | UUUUUGUGAGGAUAUUAGUAGUAAAAAAAUAAAAUUACUACUGAGAAGGCACAUGAGGAUCACCCAUGUUCCUC | – | – | 35.7 | 174
27 | AAUUCGUCAGGAUAUGCAUGUAAUUGUUACAUUUCGCCGUUGCAGAAGGGACAUGAGGAUCACCCAUGUAAGUC | – | – | 32.8 | 34.9
28 | CUAUUAUUGAUCCAUUUUUUCAACAUGAGGAUCACCCAUGUGCAGGAUAUCGUGAUUAUUAUCAACGAGAAGGGCAAAUUCACG | – | – | 45.7 | 149
29 | UCCUAACAUGAGGAUCACCCAUGUCAGGAUAUGAUACUAUGUACUUCGGUACAUAGUAUCAGAAGGGACAUCCU | – | – | 15.3 | 16.6
30 | AUUUAGAGAGGAUAUAUAAUGUGAAACAUGAGGAUCACCCAUGUAAUAUUAUGGAUGUAAAUAGAAGGCUCAUUUA | – | – | 32.7 | 27.7
31 | UCACGGGUUUGAGGAUAUAUAUUUAUUAUUUUAAUAGAAGGCAAAGAGAUAGUUUUUUCACUAUACAUGAGGAUCACCCAUGUU | – | – | 41.5 | 36
32 | GGGUACAUCGGAGGAUAUCAUGUAAAUACAUGAGGAUCACCCAUGUCGAUGGCGACAUCGGAGAUUGAGAAGGCCGAUGUACCG | 448 | 12.3 | – | –
33 | GCUGGGUAGGCAGGAUAUCCUCGCGCAAACACAUGAGGAUCACCCAUGUACACAAAACGUGAUAUGGAGAAGGGCUGACCCACA | 33.2 | 6.68 | – | –
34 | AUCAUGAGAGGAUAUACAUGAGGAUCACCCAUGUGGUAAACACCAUGAGCUCAAUUACGUAGAAGGCUCAUUUG | – | – | 26.4 | 45.6
35 | ACGUGGAGUCCGCAACAGAACACACAGGAUAUGAGUGGGCACAUGAGGAUCACCCAUGUUACGGAUCAGAAGGGUGUGCUCAUG | 449 | 56.3 | – | –
36 | AGCUCGUACACAGGAUAUCCGUUGCUGCGCACUGGAGAAGGGUGACAUCCGCACAUGAGGAUCACCCAUGUACCGGGACAAUAU | 282 | 640 | – | –
37 | GGAGAGUCAGGAUAUACAUGAGGAUCACCCAUGUUGGAAAGUGGAGGGACGGGAGUCCGUAGAAGGGACGAGAG | – | – | 34.4 | 27.7
38 | AGCAUGCUUGGGUAACCUGGCACAUGAGGAUCACCCAUGUGACAGGAUAUCGACGUAGAUGACGACGAGAAGGGUCUGAUGGGU | – | – | 7.61 | 12.3
39 | GGCAGCUCAGGAUAUAGUUAAAACGACAUGAGGAUCACCCAUGUGACUGAUAUGCGGCGCCUAGAAGGGAGGUGCC | – | – | 18.9 | 18.2
40 | AUUACCAGAGGAUAUGCGAGGGUGUACCUCCCACAGCGAACACAUGAGGAUCACCCAUGUAGAAGGCUGAACAU | – | – | 38.9 | 33
41 | CCAUUUCAGUAAGGAUAUAUAAACAUGACGAUACAUGAGGAUCACCCAUGUGUAGAAGGUACUAAUACAUAUAAUGCAAUGUUC | – | – | 16.6 | 15.7
42 | GCUCCGCACUAGAAGGGUGACAUGAGGAUCACCCAUGUGCACUUCCGCUCUUAGCGGAAAGUGCCACAGGAUAUAGUGUGGAGU | 31.8 | 113 | – | –
43 | CGCUCAAUUACUUUGAAUAGAAUCAGAAGGCGUUACAUGAGGAUCACCCAUGUUAUGAUGUGUAACGAGGAUAUGAAUUGAGCG | – | – | 38.2 | 208
44 | AAGCUGGUAGGAUAUGCUAGGGCGACUAAUGCGCCGAUAGUACAUGAGGAUCACCCAUGUAGAAGGGCCAGAAA | – | – | 24.3 | 18.4
45 | UUAAUCUAUACAGGAUAUCCAUACGCUGCAUACGGAGAAGGGUAACAAUCAUGAGGACAUGAGGAUCACCCAUGUUUUGAGCAU | 42.8 | 26.3 | – | –
46 | UUUAUUUUUACAGGAUAUCAUCUAUUUAACUCAUGCACAUGUUUACAUGAGGAUCACCCAUGUUUUGAGAAGGGUAUUGAAACA | 246 | 259 | – | –
47 | GGACCUCCUGAGGAUAUUGCAUCACCCGACUGAUAAGAAGGCAGAACAUGAGGAUCACCCAUGUGGGUACUCGG | – | – | 32.3 | 36.1
48 | UGGAUGGUAUGAGGAUAUGCGCGCGAAACGCGCGCAGAAGGCGUGUCAAUAGACAUGAGGAUCACCCAUGUACUAUCCAUCCAA | 85.2 | 9.82 | – | –
